From ChEMBL document CHEMBL4342471, “Discovery of Thieno[2,3-d]pyrimidine-Based Hydroxamic Acid Derivatives as Bromodomain-Containing Protein 4/Histone Deacetylase Dual Inhibitors Induce Autophagic Cell Death in Colorectal Carcinoma Cells” (J Med Chem, 2020)
Calls of active or inactive are those of the source. The rule behind the calls is not given here.

Columns and labels:
[1] = molecular target: T1, Protein deacetylase HDAC6 (Homo sapiens, UniProt Q9UBN7); assay: Inhibition of HDAC6 (unknown origin) using biotinylated histone H3 KAc peptide (1 to 21 residues) as substrate by HTRF assay
T1 sequence (Q9UBN7 whole entry): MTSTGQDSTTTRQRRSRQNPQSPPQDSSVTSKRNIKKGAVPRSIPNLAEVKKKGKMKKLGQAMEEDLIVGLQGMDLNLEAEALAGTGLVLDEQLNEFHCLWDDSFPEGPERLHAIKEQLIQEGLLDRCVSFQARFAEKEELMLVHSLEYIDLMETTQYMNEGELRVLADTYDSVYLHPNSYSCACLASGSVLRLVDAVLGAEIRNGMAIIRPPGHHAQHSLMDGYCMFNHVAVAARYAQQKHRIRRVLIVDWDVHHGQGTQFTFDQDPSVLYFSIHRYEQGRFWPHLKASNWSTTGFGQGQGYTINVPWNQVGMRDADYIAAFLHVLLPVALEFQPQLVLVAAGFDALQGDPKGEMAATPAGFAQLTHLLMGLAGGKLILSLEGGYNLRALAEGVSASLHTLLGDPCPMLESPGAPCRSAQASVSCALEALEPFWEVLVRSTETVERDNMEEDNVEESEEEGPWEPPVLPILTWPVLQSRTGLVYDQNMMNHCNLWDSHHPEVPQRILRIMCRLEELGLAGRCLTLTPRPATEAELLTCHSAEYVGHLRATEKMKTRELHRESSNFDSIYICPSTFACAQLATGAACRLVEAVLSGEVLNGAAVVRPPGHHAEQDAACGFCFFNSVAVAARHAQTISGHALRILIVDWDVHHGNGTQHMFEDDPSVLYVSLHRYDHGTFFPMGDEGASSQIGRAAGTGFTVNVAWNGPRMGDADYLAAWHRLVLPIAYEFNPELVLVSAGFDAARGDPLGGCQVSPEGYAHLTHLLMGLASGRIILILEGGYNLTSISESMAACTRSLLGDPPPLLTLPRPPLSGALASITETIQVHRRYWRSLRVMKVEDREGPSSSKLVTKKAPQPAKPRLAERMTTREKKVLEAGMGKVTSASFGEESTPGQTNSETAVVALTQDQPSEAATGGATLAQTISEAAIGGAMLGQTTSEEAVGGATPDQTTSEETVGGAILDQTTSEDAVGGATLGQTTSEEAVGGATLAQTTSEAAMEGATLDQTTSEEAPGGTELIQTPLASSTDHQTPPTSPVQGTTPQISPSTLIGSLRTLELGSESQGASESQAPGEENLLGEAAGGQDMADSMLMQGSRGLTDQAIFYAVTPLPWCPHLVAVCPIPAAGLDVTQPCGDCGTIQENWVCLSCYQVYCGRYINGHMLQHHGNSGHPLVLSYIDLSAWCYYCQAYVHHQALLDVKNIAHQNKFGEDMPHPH

[2] = molecular target: T2, Bromodomain-containing protein 4 (Homo sapiens, UniProt O60885); assay: Inhibition of BRD4 in human HCT116 cells assessed as induction of autophagic flux by measuring accumulation of p62 at 0.5 uM after 24 hrs in presence of auto-phagolysosome inhibitor, bafilomycin-A1 by Western blot analysis; assay type: cell-based
How it was run: (§1)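 HCT-116 cells received 0.5 μM compound with or without bafilomycin-A1 for 24 hours. LC3 and p62 protein were then analysed by western blot.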

Histone deacetylase 1 = Histone deacetylase 1 (Homo sapiens, UniProt Q13547); assay: Inhibition of HDAC1 (unknown origin) using biotinylated histone H3 KAc peptide (1 to 21 residues) as substrate by HTRF assay
[3] = Tmax in Sprague-Dawley rat at 30 mg/kg, iv administered as bolus dose measured up to 1440 mins by UPLC-QTOF/MS analysis; assay type: ADME, organism-based; settings: in vivo
HCT-116 [4] = assay: Decrease in BRD4 expression in human HCT116 cells at 0.2 to 0.5 uM incubated for 24 hrs by western blot analysis; assay type: functional, cell-based
[5] = molecular target: T2, Bromodomain-containing protein 4; assay: Inhibition of BRD4 in human HCT116 cells transfected with ATG5 siRNA assessed as induction of autophagy by measuring LC3 cleavage at 0.5 uM by Western blot analysis; assay type: cell-based
How it was run: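 HCT-116 cells first transfected with ATG5 siRNA or scramble siRNA; after silencing, exposed to 0.5 µM test agent or normal saline, then ATG5, AMPKα, p-AMPKα, p62 and LC3 protein assessed by western blot.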

DLD-1 = assay: Antiproliferative activity against human DLD1 cells assessed as reduction in cell viability measured after 24 to 48 hrs by MTT assay; assay type: functional, cell-based
Homo sapiens [6] = species on record: Homo sapiens; assay: Inhibition of BRD4/HDAC in human HCT116 cells assessed as increase in caspase 3 cleavage at 0.2 to 0.5 uM measured after 24 hrs by Western blot analysis; assay type: cell-based
HCT-116 [7] = assay: Induction of apoptosis in human HCT116 cells assessed as late apoptotic cells at 0.2 uM by Annexin-V FITC/propidium iodide staining-based flow cytometry (reference value: 3.51 %); assay type: functional
HCT-116 [8] = assay: Antiproliferative activity against human HCT116 cells assessed as reduction in cell viability measured after 24 to 48 hrs by MTT assay; assay type: functional, cell-based
Histone deacetylase 9 = Histone deacetylase 9 (Homo sapiens, UniProt Q9UKV0); assay: Inhibition of HDAC9 (unknown origin) using biotinylated histone H3 KAc peptide (1 to 21 residues) as substrate by HTRF assay
[9] = Cmax in Sprague-Dawley rat at 30 mg/kg, po measured up to 1440 mins by UPLC-QTOF/MS analysis; assay type: ADME, organism-based; set-up: dose 30 mg/kg, route oral; settings: in vivo
[10] = molecular target: T2, Bromodomain-containing protein 4; assay: Inhibition of BRD4 in human HCT116 cells assessed as induction of autophagic flux by measuring accumulation of LC3-II at 0.5 uM after 24 hrs in presence of auto-phagolysosome inhibitor, bafilomycin-A1 by Western blot analysis; assay type: cell-based; how it was run: as §1
Homo sapiens [11] = species on record: Homo sapiens; assay: Inhibition of BRD4/HDAC in human HCT116 cells assessed as increase in caspase 9 cleavage at 0.2 to 0.5 uM measured after 24 hrs by Western blot analysis; assay type: cell-based
[12] = molecular target: Bromodomain-containing protein 3 (Homo sapiens, UniProt Q15059); assay: Inhibition of human recombinant His-tagged BRD3 BD2 domain expressed in Escherichia coli BL21(DE3)-R3-pRARE2 cells by AlphaScreen assay
[13] = Half life in Sprague-Dawley rat at 30 mg/kg, po measured up to 1440 mins by UPLC-QTOF/MS analysis; assay type: ADME, organism-based; settings: in vivo
HCT-116 [14] = assay: Induction of apoptosis in human HCT116 cells assessed as viable cells at 0.2 uM by Annexin-V FITC/propidium iodide staining-based flow cytometry (reference value: 93.4 %); assay type: functional; settings: read-out: Activity
HCT-116 [15] = assay: Induction of apoptosis in human HCT116 cells assessed as necrotic cells at 0.2 uM by Annexin-V FITC/propidium iodide staining-based flow cytometry (reference value: 0.304 %); assay type: functional
Homo sapiens [16] = species on record: Homo sapiens; assay: Inhibition of BRD4/HDAC in human HCT116 cells assessed as increase in CTF1 mRNA level at 0.5 uM after 24 hrs by RT-PCR analysis; assay type: cell-based
How it was run: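 HCT-116 cells incubated 24 h with test agent (0.5 µM, 2.0 µM or 10 µM depending on compound); IL6, OSM, LIF and CTF1 mRNA levels then quantified.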

Histone deacetylase 1, sequence (Q13547 whole entry, the tested form may be a part): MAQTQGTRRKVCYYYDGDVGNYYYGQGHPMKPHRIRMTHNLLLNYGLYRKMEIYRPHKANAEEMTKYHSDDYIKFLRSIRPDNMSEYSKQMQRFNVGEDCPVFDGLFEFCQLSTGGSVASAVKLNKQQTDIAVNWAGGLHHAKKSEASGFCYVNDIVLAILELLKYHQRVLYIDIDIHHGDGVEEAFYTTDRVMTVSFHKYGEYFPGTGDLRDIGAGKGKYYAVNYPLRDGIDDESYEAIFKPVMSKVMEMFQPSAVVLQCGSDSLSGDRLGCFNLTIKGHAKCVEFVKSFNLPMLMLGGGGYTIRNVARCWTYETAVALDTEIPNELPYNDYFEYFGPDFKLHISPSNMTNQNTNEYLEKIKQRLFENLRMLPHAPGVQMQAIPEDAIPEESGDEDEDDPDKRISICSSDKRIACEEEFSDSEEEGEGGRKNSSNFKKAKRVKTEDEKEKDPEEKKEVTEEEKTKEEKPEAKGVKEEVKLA
Histone deacetylase 9, sequence (Q9UKV0 whole entry, the tested form may be a part): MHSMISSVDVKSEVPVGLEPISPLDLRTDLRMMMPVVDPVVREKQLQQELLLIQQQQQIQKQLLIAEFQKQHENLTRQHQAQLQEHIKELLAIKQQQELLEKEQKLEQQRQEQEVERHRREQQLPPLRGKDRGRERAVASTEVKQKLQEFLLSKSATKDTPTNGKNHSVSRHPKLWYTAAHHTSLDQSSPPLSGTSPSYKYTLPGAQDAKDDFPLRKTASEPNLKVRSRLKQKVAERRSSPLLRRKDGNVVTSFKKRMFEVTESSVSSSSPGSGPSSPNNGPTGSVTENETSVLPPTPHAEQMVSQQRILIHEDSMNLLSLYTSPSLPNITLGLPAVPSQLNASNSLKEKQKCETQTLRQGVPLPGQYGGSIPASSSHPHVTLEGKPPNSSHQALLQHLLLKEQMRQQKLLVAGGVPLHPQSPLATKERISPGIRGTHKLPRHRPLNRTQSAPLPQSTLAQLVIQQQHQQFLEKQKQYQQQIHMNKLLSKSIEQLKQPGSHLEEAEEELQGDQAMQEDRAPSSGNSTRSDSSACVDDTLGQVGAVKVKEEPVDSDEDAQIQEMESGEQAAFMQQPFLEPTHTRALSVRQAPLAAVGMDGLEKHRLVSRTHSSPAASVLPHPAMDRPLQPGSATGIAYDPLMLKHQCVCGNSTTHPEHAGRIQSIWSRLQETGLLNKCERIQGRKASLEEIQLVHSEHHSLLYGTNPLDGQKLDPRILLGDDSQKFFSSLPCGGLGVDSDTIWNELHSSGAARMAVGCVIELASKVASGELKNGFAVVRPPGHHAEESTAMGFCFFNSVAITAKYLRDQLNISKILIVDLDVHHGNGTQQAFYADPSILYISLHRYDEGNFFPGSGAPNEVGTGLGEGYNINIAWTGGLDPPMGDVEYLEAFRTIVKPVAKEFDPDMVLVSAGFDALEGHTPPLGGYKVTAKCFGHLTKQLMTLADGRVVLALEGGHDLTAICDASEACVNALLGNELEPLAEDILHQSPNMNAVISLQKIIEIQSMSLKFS
Bromodomain-containing protein 3, sequence (Q15059 whole entry, the tested form may be a part): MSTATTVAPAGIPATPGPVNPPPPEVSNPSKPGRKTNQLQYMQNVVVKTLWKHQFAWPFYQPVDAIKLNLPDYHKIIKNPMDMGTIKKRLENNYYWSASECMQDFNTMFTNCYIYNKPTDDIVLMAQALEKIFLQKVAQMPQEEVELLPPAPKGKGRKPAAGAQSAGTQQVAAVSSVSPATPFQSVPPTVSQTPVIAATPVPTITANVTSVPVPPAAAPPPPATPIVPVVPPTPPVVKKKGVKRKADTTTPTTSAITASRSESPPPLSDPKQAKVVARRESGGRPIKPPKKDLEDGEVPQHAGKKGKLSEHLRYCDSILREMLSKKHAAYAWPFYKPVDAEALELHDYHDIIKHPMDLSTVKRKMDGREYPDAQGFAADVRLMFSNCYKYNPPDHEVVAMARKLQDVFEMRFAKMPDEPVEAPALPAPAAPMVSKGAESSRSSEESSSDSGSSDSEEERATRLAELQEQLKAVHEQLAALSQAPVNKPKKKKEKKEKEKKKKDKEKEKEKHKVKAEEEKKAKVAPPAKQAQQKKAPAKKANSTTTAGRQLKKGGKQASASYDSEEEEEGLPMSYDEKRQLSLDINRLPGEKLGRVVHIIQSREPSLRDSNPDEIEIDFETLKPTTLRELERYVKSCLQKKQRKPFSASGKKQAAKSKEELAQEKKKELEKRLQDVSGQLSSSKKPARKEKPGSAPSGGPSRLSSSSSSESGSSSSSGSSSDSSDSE

Cc1cc(-c2nc3sc4c(c3c(=O)[nH]2)CCN(C)C4)cc(C)c1OCCCCCC(=O)NO
IC50 [1]: 0.073 µM | inhibition [2]: inactive | IC50 (Histone deacetylase 1): 0.046 µM | Tmax [3]: 7.2 min | inhibition (HCT-116 [4]): Active | inhibition [5]: inactive | IC50 (DLD-1): 2.11 µM | inhibition (Homo sapiens [6]): Active | Activity (HCT-116 [7]): 23% | IC50 (HCT-116 [8]): 0.45 µM | IC50 (Histone deacetylase 9): > 10 µM | Cmax [9]: 5360 ng/mL | inhibition [10]: inactive | inhibition (Homo sapiens [11]): Active | IC50 [12]: > 20 µM | half-life [13]: 4.8 h | viability at 0.2 µM (HCT-116 [14]): 61.7% | Activity (HCT-116 [15]): 7.01% | inhibition (Homo sapiens [16]): Active
